Converted amounts (≈) assume the structure as drawn. The source made the active and inactive calls. The calls are words filed in the database; no cut-off is given here.
How the values were obtained:
[1] = target: Epidermal growth factor receptor (Homo sapiens, UniProt P04626+P00533+Q15303+P21860); experiment: Inhibition of human EGFR extracellular domain/TIE2 intracellular domain transfected in mouse NIH/3T3 cells assessed as phosphotyrosine level preincubated for 60 mins followed by EGF stimulation by DELFIA assay; format: cell-based; conditions: nih3t3
Outline: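 NIH/3T3 fibroblasts stably transfected with a chimera of human EGFR extracellular domain and human Tie-2 intracellular domain. Cells were exposed to compound for 60 min, stimulated with EGF, then fixed. Phosphotyrosine was read with an Eu-labeled antibody by DELFIA. In washout runs, medium was replaced with fresh medium and cells were stimulated at set times.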

[2] = target: Vascular endothelial growth factor receptor 2 (Homo sapiens, UniProt P35968); experiment: Inhibition of KDR (unknown origin)
Sequence of Vascular endothelial growth factor receptor 2 (P35968 whole entry): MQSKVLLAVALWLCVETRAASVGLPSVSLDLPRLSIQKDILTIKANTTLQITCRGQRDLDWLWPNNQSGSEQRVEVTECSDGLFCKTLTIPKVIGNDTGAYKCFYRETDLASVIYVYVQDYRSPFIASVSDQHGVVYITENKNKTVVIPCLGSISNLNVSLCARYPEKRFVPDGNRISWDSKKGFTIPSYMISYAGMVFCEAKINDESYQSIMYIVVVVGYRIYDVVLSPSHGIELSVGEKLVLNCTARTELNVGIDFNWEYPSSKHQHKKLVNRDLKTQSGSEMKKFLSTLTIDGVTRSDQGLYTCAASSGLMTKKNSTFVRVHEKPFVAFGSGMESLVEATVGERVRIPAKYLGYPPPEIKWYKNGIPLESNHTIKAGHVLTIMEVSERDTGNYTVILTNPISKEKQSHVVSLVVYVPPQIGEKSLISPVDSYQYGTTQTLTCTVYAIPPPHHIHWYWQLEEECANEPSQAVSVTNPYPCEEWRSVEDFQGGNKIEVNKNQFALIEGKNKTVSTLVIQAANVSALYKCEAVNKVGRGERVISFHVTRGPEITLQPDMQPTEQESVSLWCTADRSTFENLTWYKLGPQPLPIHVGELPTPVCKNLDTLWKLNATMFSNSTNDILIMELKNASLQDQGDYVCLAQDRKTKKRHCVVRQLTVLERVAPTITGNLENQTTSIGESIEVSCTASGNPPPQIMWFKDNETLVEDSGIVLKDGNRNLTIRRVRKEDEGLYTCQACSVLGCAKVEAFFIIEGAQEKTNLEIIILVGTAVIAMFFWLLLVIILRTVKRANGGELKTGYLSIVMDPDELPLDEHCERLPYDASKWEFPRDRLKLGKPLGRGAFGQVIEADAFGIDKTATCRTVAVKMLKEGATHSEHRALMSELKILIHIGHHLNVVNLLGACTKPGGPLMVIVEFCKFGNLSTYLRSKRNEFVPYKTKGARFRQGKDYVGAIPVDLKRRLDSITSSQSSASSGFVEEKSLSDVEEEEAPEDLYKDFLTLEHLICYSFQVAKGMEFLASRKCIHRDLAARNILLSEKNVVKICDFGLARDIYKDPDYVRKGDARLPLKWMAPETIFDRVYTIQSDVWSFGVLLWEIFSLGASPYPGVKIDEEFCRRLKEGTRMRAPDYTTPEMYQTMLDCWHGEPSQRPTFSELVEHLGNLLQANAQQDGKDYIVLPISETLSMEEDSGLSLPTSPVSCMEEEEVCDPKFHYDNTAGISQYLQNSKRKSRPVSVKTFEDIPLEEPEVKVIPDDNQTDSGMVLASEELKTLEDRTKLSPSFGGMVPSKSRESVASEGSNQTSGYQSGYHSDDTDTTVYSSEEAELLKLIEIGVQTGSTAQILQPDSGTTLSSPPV

[3] = target: Platelet-derived growth factor receptor beta (Homo sapiens, UniProt P09619); experiment: Inhibition of PDGFR (unknown origin)
Sequence of Platelet-derived growth factor receptor beta (P09619 whole entry): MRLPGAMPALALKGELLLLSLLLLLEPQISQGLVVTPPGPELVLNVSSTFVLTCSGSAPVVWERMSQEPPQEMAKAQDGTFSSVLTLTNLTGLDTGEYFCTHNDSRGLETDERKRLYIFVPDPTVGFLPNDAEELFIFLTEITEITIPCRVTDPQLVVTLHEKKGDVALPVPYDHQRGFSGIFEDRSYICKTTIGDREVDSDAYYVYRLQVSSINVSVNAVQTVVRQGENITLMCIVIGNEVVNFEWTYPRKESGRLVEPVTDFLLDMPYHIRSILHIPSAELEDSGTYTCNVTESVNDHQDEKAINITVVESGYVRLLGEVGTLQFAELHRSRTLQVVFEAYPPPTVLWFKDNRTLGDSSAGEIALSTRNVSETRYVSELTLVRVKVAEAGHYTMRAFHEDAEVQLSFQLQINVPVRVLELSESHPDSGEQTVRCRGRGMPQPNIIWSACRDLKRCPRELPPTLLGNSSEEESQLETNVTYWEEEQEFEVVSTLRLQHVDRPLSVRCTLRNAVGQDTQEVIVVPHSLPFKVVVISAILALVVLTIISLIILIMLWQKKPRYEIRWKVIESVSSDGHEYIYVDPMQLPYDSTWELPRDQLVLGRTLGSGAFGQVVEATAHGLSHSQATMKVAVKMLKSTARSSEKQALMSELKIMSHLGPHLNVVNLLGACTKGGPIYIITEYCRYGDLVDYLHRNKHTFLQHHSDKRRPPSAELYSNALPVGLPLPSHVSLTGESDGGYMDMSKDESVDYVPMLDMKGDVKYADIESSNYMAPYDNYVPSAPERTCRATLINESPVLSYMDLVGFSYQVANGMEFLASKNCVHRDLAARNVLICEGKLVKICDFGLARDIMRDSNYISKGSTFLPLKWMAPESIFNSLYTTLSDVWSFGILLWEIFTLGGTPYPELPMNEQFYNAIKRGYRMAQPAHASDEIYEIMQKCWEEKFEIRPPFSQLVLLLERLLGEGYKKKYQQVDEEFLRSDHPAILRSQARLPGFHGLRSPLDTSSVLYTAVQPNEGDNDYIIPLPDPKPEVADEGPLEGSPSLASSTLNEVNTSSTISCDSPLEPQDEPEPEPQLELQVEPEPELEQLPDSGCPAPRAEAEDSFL

[4] = Efflux ratio of permeability across basolateral to apical side over apical to basolateral side in human Caco2 cells expressing p-gp; format: ADME, cell-based; conditions: Caco-2
[5] = Metabolic stability in rat liver microsomes assessed as hepatic extraction ratio; format: ADME, Microsome; conditions: read-out: ERH
[6] = Permeability across apical to basolateral side in human Caco2 cells expressing p-gp; format: ADME, cell-based; conditions: Caco-2, read-out: permeability
Angiopoietin-1 receptor [7] = target: T1, Angiopoietin-1 receptor (Homo sapiens, UniProt Q02763); experiment: Inhibition of GST-fused TIE2 (unknown origin) using poly[Glu:Tyr] as substrate assessed as phosphotyrosine level by ELISA
T1 sequence (Q02763 whole entry, the tested form may be a part): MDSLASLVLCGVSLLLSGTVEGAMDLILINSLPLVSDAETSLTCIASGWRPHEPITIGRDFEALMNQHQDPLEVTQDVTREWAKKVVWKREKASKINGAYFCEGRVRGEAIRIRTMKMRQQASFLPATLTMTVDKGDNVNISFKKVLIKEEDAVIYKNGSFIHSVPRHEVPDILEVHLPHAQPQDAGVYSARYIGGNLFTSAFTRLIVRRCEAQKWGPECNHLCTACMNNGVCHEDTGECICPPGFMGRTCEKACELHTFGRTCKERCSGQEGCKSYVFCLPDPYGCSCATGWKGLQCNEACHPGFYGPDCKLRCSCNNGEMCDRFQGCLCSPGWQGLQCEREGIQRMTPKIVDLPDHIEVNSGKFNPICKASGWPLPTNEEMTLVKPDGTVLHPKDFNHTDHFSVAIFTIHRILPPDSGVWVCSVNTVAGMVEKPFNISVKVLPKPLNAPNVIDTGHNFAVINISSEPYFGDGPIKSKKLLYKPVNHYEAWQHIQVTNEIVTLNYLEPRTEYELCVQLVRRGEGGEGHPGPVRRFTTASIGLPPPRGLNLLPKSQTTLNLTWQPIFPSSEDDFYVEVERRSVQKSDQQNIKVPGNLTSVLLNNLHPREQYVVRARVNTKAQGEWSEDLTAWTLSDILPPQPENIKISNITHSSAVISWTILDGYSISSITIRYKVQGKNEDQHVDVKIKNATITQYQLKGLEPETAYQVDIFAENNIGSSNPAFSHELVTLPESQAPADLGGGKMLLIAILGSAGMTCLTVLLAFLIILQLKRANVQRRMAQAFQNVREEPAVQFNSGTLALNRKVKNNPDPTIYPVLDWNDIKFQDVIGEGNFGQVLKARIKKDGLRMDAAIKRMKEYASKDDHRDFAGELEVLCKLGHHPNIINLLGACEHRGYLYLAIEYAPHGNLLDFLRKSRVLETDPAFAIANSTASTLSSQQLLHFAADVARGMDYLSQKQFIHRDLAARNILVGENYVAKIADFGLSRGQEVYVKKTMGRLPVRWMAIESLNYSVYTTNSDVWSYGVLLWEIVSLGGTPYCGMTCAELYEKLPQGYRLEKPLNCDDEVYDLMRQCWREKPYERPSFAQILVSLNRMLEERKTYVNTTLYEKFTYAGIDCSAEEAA
Outline: (§1)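 ELISA on poly-Glu-Tyr-coated plates using a GST-Tie-2 kinase fusion protein and 100 µM ATP. Phosphorylated product was detected with HRP-conjugated anti-phosphotyrosine monoclonal antibody (PY20). For reversibility, enzyme was preincubated with compound for 15 min before ATP was added. Kinetics were run with titrated ATP.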

[8] = Metabolic stability in human liver microsomes assessed as hepatic extraction ratio; format: ADME, Microsome; conditions: read-out: ERH
[9] = Solubility of the compound; format: physicochemical
[10] = Oral bioavailability in Sprague-Dawley rat at 4.2 mg/kg; format: ADME, organism-based; conditions: in vivo
Outline: (§2)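 Ultrafasted Sprague–Dawley rats given 4.2 mg/kg as an oral suspension. Cmax, Tmax, hepatic extraction (Eh) and oral bioavailability were derived from systemic plasma levels.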

Mus musculus [11] = experiment: Inhibition of human TIE2 phosphorylation expressed in rat C6 cells xenografted in po dosed mouse; format: functional, organism-based
Outline: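 Ex vivo assay in C6 rat glioblastoma clones overexpressing human Tie-2 from a retroviral construct, after a single oral dose. Frozen tumors were homogenized in lysis buffer and lysates captured on antibody-coated plates, with HRP-labeled antibody detection. Plasma and tumor drug levels were measured by LC–MS.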

[12] = Permeability across basolateral to apical side in human Caco2 cells expressing p-gp; format: ADME, cell-based; conditions: Caco-2, read-out: permeability
[13] = Clearance in Sprague-Dawley rat at 0.164 mg/kg, iv; format: ADME, organism-based; design: dose 0.164 mg/kg, route intravenous; conditions: in vivo
Outline: (§3)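 Male Sprague–Dawley rats, fed, given a single 0.164 mg/kg IV dose. Clearance, steady-state volume of distribution and half-life were derived from plasma levels.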

[14] = Cmax in Sprague-Dawley rat at 4.2 mg/kg, po; format: ADME, organism-based; design: dose 4.2 mg/kg, route oral; conditions: in vivo; outline: as §2
[15] = Inhibition of cytochrome P450 (unknown origin); format: ADME, Homo sapiens
[16] = Volume of distribution at steady state in Sprague-Dawley rat at 0.164 mg/kg, iv; format: ADME, organism-based; design: dose 0.164 mg/kg, route intravenous; conditions: in vivo, read-out: Vdss; outline: as §3
C6 [17] = experiment: Antitumor activity against rat C6 cells lacking human TIE2 xenografted in mouse assessed as tumor growth inhibition at 10 mg/kg, po qd after 10 days relative to control; format: functional; conditions: C6, 240 h, read-out: TGI
Outline: (§4)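 Oral dosing once or twice daily at 10 or 33 mg/kg for 10 days in the C6 rat glioblastoma xenograft model. The C6 line was uninfected parental cells without human Tie-2. Read-out was percent tumor growth inhibition.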

[18] = Mutagenic activity in micronucleus (unknown origin); format: ADME
Rattus norvegicus = experiment: Metabolic stability in Sprague-Dawley rat assessed as hepatic extraction at 4.2 mg/kg, po; format: ADME, organism-based; design: dose 4.2 mg/kg, route oral; conditions: in vivo; outline: as §2
[19] = target: Fibroblast growth factor receptor (Homo sapiens, UniProt P22607+P11362+P22455+P21802); experiment: Inhibition of FGFR (unknown origin); format: protein assay
C6 [20] = experiment: Antitumor activity against rat C6 cells lacking human TIE2 xenografted in mouse assessed as tumor growth inhibition at 10 mg/kg, po bid after 10 days relative to control; format: functional; conditions: C6, 240 h, read-out: TGI; outline: as §4
[21] = Tmax in Sprague-Dawley rat at 4.2 mg/kg, po; format: ADME, organism-based; design: dose 4.2 mg/kg, route oral; conditions: in vivo; outline: as §2
Mus musculus [22] = experiment: Toxicity in mouse xenografted with rat C6 cells lacking human TIE2 assessed as body weight loss at 10 to 33 mg/kg, po after 10 days; format: organism-based; design: dose 10-33 mg/kg, route oral; conditions: in vivo, 240 h
Salmonella typhimurium = experiment: Mutagenic activity in Salmonella typhimurium by Ames assay; format: toxicity, organism-based; conditions: salmonella enterica subsp. enterica serovar typhimurium
Homo sapiens = species on record: Homo sapiens; experiment: Inhibition of IKr (unknown origin)
[23] = target: Epidermal growth factor receptor (Homo sapiens, UniProt P00533); experiment: Inhibition of EGFR (unknown origin)
C6 [24] = experiment: Antitumor activity against rat C6 cells lacking human TIE2 xenografted in mouse assessed as tumor growth inhibition at 33 mg/kg, po bid after 10 days; format: functional, organism-based; design: dose 33 mg/kg; outline: as §4
[25] = target: Voltage-gated inwardly rectifying potassium channel KCNH2 (Homo sapiens, UniProt Q12809); experiment: Inhibition of human ERG
[26] = Half life in Sprague-Dawley rat at 0.164 mg/kg, iv; format: ADME, organism-based; design: dose 0.164 mg/kg, route intravenous; conditions: in vivo; outline: as §3
C6 [27] = experiment: Antitumor activity against rat C6 cells lacking human TIE2 xenografted in mouse assessed as tumor growth inhibition at 33 mg/kg, po qd after 10 days relative to control; format: functional; conditions: C6, 240 h, read-out: TGI; outline: as §4
[28] = target: Tyrosine-protein kinase Lck (Homo sapiens, UniProt P06239); experiment: Inhibition of LCK (unknown origin)
Sequence of Tyrosine-protein kinase Lck (P06239 whole entry): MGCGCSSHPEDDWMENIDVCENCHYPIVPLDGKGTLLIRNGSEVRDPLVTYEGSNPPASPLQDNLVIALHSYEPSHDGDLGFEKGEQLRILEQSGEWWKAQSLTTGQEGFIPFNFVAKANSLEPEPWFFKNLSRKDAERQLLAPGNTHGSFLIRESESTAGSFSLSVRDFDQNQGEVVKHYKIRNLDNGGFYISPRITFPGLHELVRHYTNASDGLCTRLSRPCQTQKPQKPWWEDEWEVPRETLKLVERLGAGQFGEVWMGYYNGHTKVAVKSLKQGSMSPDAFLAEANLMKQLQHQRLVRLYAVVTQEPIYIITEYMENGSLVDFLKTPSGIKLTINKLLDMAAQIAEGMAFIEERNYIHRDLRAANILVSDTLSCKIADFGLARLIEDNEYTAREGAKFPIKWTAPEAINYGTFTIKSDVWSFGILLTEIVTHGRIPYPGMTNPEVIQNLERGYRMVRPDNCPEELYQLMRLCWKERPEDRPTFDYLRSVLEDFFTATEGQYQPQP

Angiopoietin-1 receptor [29] = target: T1, Angiopoietin-1 receptor; experiment: Inhibition of TIE2 (unknown origin); outline: as §1
[30] = target: Proto-oncogene tyrosine-protein kinase Src (Homo sapiens, UniProt P12931); experiment: Inhibition of SRC (unknown origin)
Sequence of Proto-oncogene tyrosine-protein kinase Src (P12931 2-536 limits assumed): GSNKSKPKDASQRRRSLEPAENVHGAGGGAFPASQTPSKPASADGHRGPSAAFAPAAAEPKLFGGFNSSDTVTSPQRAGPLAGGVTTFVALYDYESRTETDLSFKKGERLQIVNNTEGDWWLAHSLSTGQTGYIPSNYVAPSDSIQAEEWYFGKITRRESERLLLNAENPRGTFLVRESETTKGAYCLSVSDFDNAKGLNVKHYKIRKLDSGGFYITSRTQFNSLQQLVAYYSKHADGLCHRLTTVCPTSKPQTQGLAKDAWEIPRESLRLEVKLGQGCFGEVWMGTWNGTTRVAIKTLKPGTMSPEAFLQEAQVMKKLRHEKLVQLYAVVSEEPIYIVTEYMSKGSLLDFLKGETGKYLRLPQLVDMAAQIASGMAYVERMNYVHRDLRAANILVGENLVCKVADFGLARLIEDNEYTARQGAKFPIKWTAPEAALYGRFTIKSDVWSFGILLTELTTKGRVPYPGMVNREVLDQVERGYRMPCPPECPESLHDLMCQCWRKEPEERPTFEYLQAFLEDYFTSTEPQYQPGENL

Structure (SMILES): Nc1ncnc2c1c(C(=O)c1cccc(NC(=O)Nc3c(F)cccc3F)c1)cn2C1CCCC1
- IC50 [1]: 67 nM
- IC50 [2]: 3100 nM
- IC50 [3]: > 5000 nM
- efflux ratio [4]: 3.5
- hepatic extraction ratio [5]: 0.83
- Papp A→B [6]: 7.7 ×10⁻⁶ cm/s
- IC50 (Angiopoietin-1 receptor [7]): 361 nM

Structure (SMILES): Nc1ncnc2c1c(C(=O)c1cccc(NC(=O)Nc3ccc(Cl)cc3)c1)cn2C1CCCC1
- IC50 [1]: 4.6 nM
- efflux ratio [4]: 17
- hepatic extraction ratio [5]: 0.7
- IC50 (Angiopoietin-1 receptor [7]): 45 nM

Structure (SMILES): COc1ccc(C)cc1NC(=O)Nc1cccc(C(=O)c2cn(C3CCCC3)c3ncnc(N)c23)c1
- IC50 [1]: 0.69 nM
- efflux ratio [4]: 9.4
- hepatic extraction ratio [5]: 0.69
- IC50 (Angiopoietin-1 receptor [7]): 8.8 nM

Structure (SMILES): Nc1ncnc2c1c(C(=O)c1ccc(NS(=O)(=O)c3c(F)cccc3F)cc1)cn2C1CCCC1
- IC50 [1]: 769 nM
- IC50 (Angiopoietin-1 receptor [7]): 745 nM

Structure (SMILES): Nc1ncnc2c1c(C(=O)c1ccc(NC(=O)Nc3c(F)cccc3F)cc1)cn2C1CCCC1
- IC50 [1]: 254 nM
- IC50 (Angiopoietin-1 receptor [7]): 345 nM

Structure (SMILES): Nc1ncnc2c1c(C(=O)c1cccc(NC(=O)Nc3ccc(Cl)cc3Cl)c1)cn2C1CCCC1
- IC50 [1]: 1.2 nM
- efflux ratio [4]: 1.9

Structure (SMILES): CC(C)n1cc(C(=O)c2cccc(NC(=O)Nc3ccc(Cl)cc3)c2)c2c(N)ncnc21
- hepatic extraction ratio [8]: 0.46
- solubility [9]: 35 µg/mL (≈ 78 µM)
- bioavailability [10]: 100%
- inhibition (Mus musculus [11]): Active
- IC50 [2]: > 10000 nM
- Papp B→A [12]: 9.5 ×10⁻⁶ cm/s
- IC50 [3]: 1400 nM
- efflux ratio [4]: 1.5
- hepatic extraction ratio [5]: 0.52
- clearance [13]: 38 mL/min/kg
- Cmax [14]: 1720 ng/mL
- IC50 [15]: > 3000 nM
- Vd [16]: 0.9 L/kg
- inhibition in vivo at 10 mg/kg (C6 [17]): 40%
- Activity [18]: Toxic
- Stability (Rattus norvegicus): 27 mL/min/kg
- IC50 [19]: > 10000 nM
- inhibition in vivo at 10 mg/kg (C6 [20]): 70%
- Tmax [21]: 45 min
- Activity (Mus musculus [22]): Non-toxic
- Activity (Salmonella typhimurium): Non-toxic
- IC20 (Homo sapiens): 1000 nM
- IC50 [23]: > 10000 nM
- TGI (C6 [24]): Active
- inhibition (INH) [25]: Active
- half-life [26]: 24 min
- inhibition in vivo at 33 mg/kg (C6 [27]): 60%

Structure (SMILES): Nc1ncnc2c1c(C(=O)c1cccc(NS(=O)(=O)c3c(F)cccc3F)c1)cn2C1CCCC1
- IC50 [1]: 253 nM
- efflux ratio [4]: 4.7
- IC50 (Angiopoietin-1 receptor [7]): 423 nM

Structure (SMILES): COc1cc(-c2cn([C@H]3CC[C@H](N4CCN(C)CC4)CC3)c3ncnc(N)c23)ccc1NS(=O)(=O)c1ccccc1
- IC50 [2]: > 3000 nM
- IC50 [28]: > 3000 nM
- IC50 (Angiopoietin-1 receptor [29]): 137 nM
- IC50 [30]: > 3000 nM

Structure (SMILES): Nc1ncnc2c1c(Cc1cccc(NS(=O)(=O)c3c(F)cccc3F)c1)cn2C1CCCC1
- IC50 (Angiopoietin-1 receptor [7]): > 10000 nM

Structure (SMILES): Nc1ncnc2c1c(-c1nc3ccc(NC(=O)Nc4c(F)cccc4F)cc3[nH]1)cn2C1CCCC1
- IC50 [1]: 112 nM
- efflux ratio [4]: 3.2
- hepatic extraction ratio [5]: 0.9
- IC50 (Angiopoietin-1 receptor [7]): 241 nM

Structure (SMILES): Cc1ccc(F)c(NC(=O)Nc2cccc(C(=O)c3cn(C4CCCC4)c4ncnc(N)c34)c2)c1
- IC50 [1]: 0.89 nM
- efflux ratio [4]: 9.2
- hepatic extraction ratio [5]: 0.8
- IC50 (Angiopoietin-1 receptor [7]): 12 nM

Structure (SMILES): Nc1ncnc2c1c(-c1nc3ccc(NS(=O)(=O)c4c(F)cccc4F)cc3[nH]1)cn2C1CCCC1
- IC50 [1]: 518 nM
- hepatic extraction ratio [5]: 0.69
- IC50 (Angiopoietin-1 receptor [7]): 568 nM

Source: ChEMBL document CHEMBL2384974, “Discovery and synthesis of novel 4-aminopyrrolopyrimidine Tie-2 kinase inhibitors for the treatment of solid tumors” (Bioorg Med Chem Lett, 2013)
